From ChEMBL document CHEMBL4431310, “Characterization and in vitro activity of a branched peptide boronic acid that interacts with HIV-1 RRE RNA” (Bioorg Med Chem, 2016)
Active and inactive are the calls of the source. The calls are words filed in the database; no cut-off is given here. *1 amine or outer side, *2 acyl side, *3 side chain or, on linkers, in order; H or OH if unused. Where a SMILES comes first, the peptide text is derived from it. Side-chain parts run from the residue outwards. [ ]: non-standard residue; d: D form. The star is where a group is joined. X4 = NCCCC[C@H](NC(=O)[C@@H](N)CCCCNC(=O)c1ccc(B(O)O)cc1)C(=O)N[C@@H](Cc1ccc(B(O)O)cc1)C(=O)*; X1 = N[C@@H](Cc1ccc(B(O)O)cc1)C(=O)N[C@@H](Cc1ccc(O)cc1)C(=O)N[C@@H](Cc1ccc(B(O)O)cc1)C(=O)*; X2 = NCCCC[C@H](NC(=O)[C@@H](N)CCCCN)C(=O)N[C@@H](CCCCNC(=O)c1ccc(B(O)O)cc1)C(=O)*; X3 = NCCCC[C@H](N)C(=O)N[C@@H](CCCCNC(=O)c1ccc(B(O)O)cc1)C(=O)*; Phe(4-B(OH)2) = N[C@@H](Cc1ccc(B(O)O)cc1)C(=O)O; Benzoyl(4-B(OH)2) = O=C(c1ccc(B(O)O)cc1)*; εLys = N[C@@H](CCCCN[*:1])C(=O)[*:2]

Legend:
[1] = target: Rev responsive element (RRE) RNA; experiment: Binding affinity to HIV-1 RRE 2B RNA measured after 4 hrs by dot blot assay; type: nucleic-acid assay, Human immunodeficiency virus 1
Summary of the method: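 RNA at 0.4 nM titrated with peptide 0.001–100 µM for 4 h at rt, filtered through nitrocellulose, washed twice, imaged by phosphorimaging. Kd from four-parameter logistic fit of densitometry; triplicate, SD reported.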

[2] = tested on: Human immunodeficiency virus 1; experiment: Antiviral activity against HIV-1 NL4-3 infected monkey 5BD.1 cells assessed as reduction in p24 production at 10 uM measured over 24 hrs by p24 ELISA; type: functional
[3] = tested on: Human immunodeficiency virus 1; experiment: Antiviral activity against HIV-1 NL4-3 infected in human U87 cells expressing CD4.CXCR4 assessed as inhibition of p24 production at 10 uM measured after 4 days by p24 ELISA; type: functional, organism-based
[4] = tested on: Human immunodeficiency virus 1; experiment: Antiviral activity against HIV-1 NL4-3 infected in human U87 cells expressing CD4.CXCR4 assessed as inhibition of p24 production at 100 uM measured after 4 days by p24 ELISA; type: functional, organism-based
[5] = tested on: HeLa; experiment: Cytotoxicity in human HeLa cells assessed as cell viability at 100 nM to 10 uM measured over 24 hrs by MTT assay; type: cell-based; conditions: 0.1 µM
[6] = tested on: Human immunodeficiency virus 1; experiment: Antiviral activity against HIV-1 NL4-3 infected in human U87 cells expressing CD4.CXCR4 assessed as inhibition of p24 production measured after 4 days by p24 ELISA; type: functional, organism-based
[7] = target: Rev responsive element (RRE) RNA; experiment: Binding affinity to HIV-1 RRE 2B RNA measured after 4 hrs by EMSA; type: nucleic-acid assay, Human immunodeficiency virus 1
[8] = Toxicity against human U87 cells expressing CD4.CXCR4 assessed as cell viability at 10 uM measured after 24 hrs by MTT assay; type: cell-based, U-87MG ATCC; conditions: read-out: Activity
[9] = target: Rev responsive element (RRE) RNA; experiment: Binding affinity to HIV-1 RRE 2B RNA in presence of 1000-fold excess tRNA; type: nucleic-acid assay, Human immunodeficiency virus 1
[10] = tested on: Rev responsive element (RRE) RNA; experiment: Selectivity ratio of Kd for HIV-1 RRE 2B RNA to Kd for HIV-1 RRE 2B RNA in presence of 1000-fold excess tRNA; type: nucleic-acid assay; conditions: Human immunodeficiency virus 1
[11] = Binding affinity to HIV-1 TAR RNA; design: species or system Human immunodeficiency virus 1
[12] = tested on: Rev responsive element (RRE) RNA; experiment: Binding affinity to HIV-1 RRE 2B RNA assessed as protection against RNase V1-mediated RRE 2B cleavage at G17 and C18 preincubated for 4 hrs followed by addition of RNase V1 measured after 10 mins by nuclease protection assay; type: nucleic-acid assay; conditions: Human immunodeficiency virus 1
Summary of the method: (§1)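 5'-32P-labeled RRE IIB (10 nM) mixed with unlabeled RRE IIB (200 nM), heated to 95 °C for 3 min and snap-cooled. Incubated with peptide (up to 20 µM) on ice for 4 h in 10 mM Tris pH 7, 100 mM KCl, 10 mM MgCl2. Digested on ice with RNase V1 (0.002 U, 10 min), RNase T1 (1 U, 1 h) or RNase A (20 ng, 1 h). Stopped with inactivation/precipitation buffer, run on 12% urea PAGE, read by autoradiography against an alkaline hydrolysis ladder.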

[13] = tested on: Rev responsive element (RRE) RNA; experiment: Binding affinity to HIV-1 RRE 2B RNA assessed as protection against RNase A-mediated RRE 2B cleavage at C21 and U24 preincubated for 4 hrs followed by addition of RNase A measured up to 20 uM after 1 hr by nuclease protection assay; type: nucleic-acid assay; conditions: Human immunodeficiency virus 1; summary of the method: as §1
[14] = tested on: Rev responsive element (RRE) RNA; experiment: Binding affinity to HIV-1 RRE 2B RNA assessed as protection against RNase T1-mediated RRE 2B cleavage preincubated for 4 hrs followed by addition of RNase T1 measured up to 20 uM after 1 hr by nuclease protection assay; type: nucleic-acid assay; conditions: Human immunodeficiency virus 1; summary of the method: as §1
[15] = tested on: Rev responsive element (RRE) RNA; experiment: Binding affinity to HIV-1 RRE 2B RNA assessed as protection against RNase A-mediated RRE 2B cleavage at U9 and G34 preincubated for 4 hrs followed by addition of RNase A at 20 uM measured after 1 hr by nuclease protection assay; type: nucleic-acid assay; conditions: Human immunodeficiency virus 1; summary of the method: as §1
[16] = tested on: Rev responsive element (RRE) RNA; experiment: Binding affinity to HIV-1 RRE 2B RNA assessed as protection against RNase T1-mediated RRE 2B cleavage at G10 and G11 preincubated for 4 hrs followed by addition of RNase T1 at 20 uM measured after 1 hr by nuclease protection assay; type: nucleic-acid assay; conditions: Human immunodeficiency virus 1; summary of the method: as §1
[17] = tested on: Rev responsive element (RRE) RNA; experiment: Binding affinity to HIV-1 RRE 2B RNA assessed as protection against RNase A-mediated RRE 2B cleavage at C33 of loop B preincubated for 4 hrs followed by addition of RNase A at 20 uM measured after 1 hr by nuclease protection assay; type: nucleic-acid assay; conditions: Human immunodeficiency virus 1; summary of the method: as §1

| SMILES | Kd [1] | inhibition [2] | inhibition [3] | further results |
| --- | --- | --- | --- | --- |
| N[C@@H](Cc1ccc(B(O)O)cc1)C(=O)N[C@@H](Cc1ccc(O)cc1)C(=O)N[C@@H](Cc1ccc(B(O)O)cc1)C(=O)NCCCC[C@H](NC(=O)[C@H](Cc1ccc(B(O)O)cc1)NC(=O)[C@H](Cc1ccc(O)cc1)NC(=O)[C@@H](N)Cc1ccc(B(O)O)cc1)C(=O)O | > 100 µM | – | – | – |
| CCc1c(C)nc2sc(C(N)=O)c(N)c2c1C | – | Active | – | – |
| Cc1cn([C@H]2C[C@H](N=[N+]=[N-])[C@@H](CO)O2)c(=O)[nH]c1=O | – | – | Active | inhibition [4]: Active |
| Nc1ccn([C@@H]2CS[C@H](CO)O2)c(=O)n1 | – | – | Active | inhibition [4]: Active |
| NCCCC[C@H](NC(=O)[C@H](CCCCN)NC(=O)[C@H](CCCCNC(=O)c1ccc(B(O)O)cc1)NC(=O)[C@H](CCCCNC(=O)[C@H](Cc1ccc(B(O)O)cc1)NC(=O)[C@H](CCCCN)NC(=O)[C@@H](N)CCCCNC(=O)c1ccc(B(O)O)cc1)NC(=O)[C@H](Cc1ccc(B(O)O)cc1)NC(=O)[C@H](CCCCN)NC(=O)[C@@H](N)CCCCNC(=O)c1ccc(B(O)O)cc1)C(=O)N[C@@H](Cc1ccc(O)cc1)C(=O)O (H-K(Benzoyl(4-B(OH)2))K[Phe(4-B(OH)2)]K(X4)K(Benzoyl(4-B(OH)2))KKY-OH) | 3.3 µM | Active | inactive | – |
| NCCCC[C@H](NC(=O)[C@H](Cc1ccc(O)cc1)NC(=O)[C@@H](N)CCCCNC(=O)c1ccc(B(O)O)cc1)C(=O)NCCCC[C@H](NC(=O)[C@H](CCCCN)NC(=O)[C@H](Cc1ccc(O)cc1)NC(=O)[C@@H](N)CCCCNC(=O)c1ccc(B(O)O)cc1)C(=O)N[C@@H](Cc1cnc[nH]1)C(=O)N[C@@H](CCCCN)C(=O)N[C@@H](CCCCN)C(=O)N[C@@H](Cc1ccc(O)cc1)C(=O)O (H-K(Benzoyl(4-B(OH)2))YKK([Lys-Tyr-εLys-Benzoyl(4-B(OH)2)])HKKY-OH) | 86.5 µM | Active | inactive | – |
| NCCCC[C@H](NC(=O)[C@H](CCCCN)NC(=O)[C@H](CCCCNC(=O)[C@H](Cc1ccccc1)NC(=O)[C@H](CCCCNC(=O)c1ccc(B(O)O)cc1)NC(=O)[C@@H](N)CCCCN)NC(=O)[C@H](Cc1ccccc1)NC(=O)[C@H](CCCCNC(=O)c1ccc(B(O)O)cc1)NC(=O)[C@@H](N)CCCCN)C(=O)N[C@@H](Cc1c[nH]c2ccccc12)C(=O)N[C@@H](Cc1ccc(O)cc1)C(=O)O (H-KK(Benzoyl(4-B(OH)2))FK([Phe-X3])KKWY-OH) | 27.2 µM | Active | inactive | – |
| CC(C)C[C@H](NC(=O)[C@H](CCCCN)NC(=O)[C@H](CCCCNC(=O)[C@H](CCCCN)NC(=O)[C@H](CCCCNC(=O)c1ccc(B(O)O)cc1)NC(=O)[C@@H](N)CCCCN)NC(=O)[C@H](CCCCN)NC(=O)[C@H](CCCCNC(=O)c1ccc(B(O)O)cc1)NC(=O)[C@@H](N)CCCCN)C(=O)N[C@@H](CCCCN)C(=O)N[C@@H](Cc1ccc(O)cc1)C(=O)O (H-KK(Benzoyl(4-B(OH)2))KK([Lys-X3])KLKY-OH) | 58.4 µM | Active | inactive | – |
| C[C@@H](O)[C@H](NC(=O)[C@H](Cc1ccc(B(O)O)cc1)NC(=O)[C@H](CCCCNC(=O)[C@H](CCCCNC(=O)c1ccc(B(O)O)cc1)NC(=O)[C@H](CCCCN)NC(=O)[C@@H](N)CCCCN)NC(=O)[C@H](CCCCNC(=O)c1ccc(B(O)O)cc1)NC(=O)[C@H](CCCCN)NC(=O)[C@@H](N)CCCCN)C(=O)N[C@@H](CO)C(=O)N[C@@H](Cc1ccc(O)cc1)C(=O)O (H-KKK(Benzoyl(4-B(OH)2))K(X2)[Phe(4-B(OH)2)]TSY-OH) | 26.8 µM | Active | inactive | – |
| NCCCC[C@H](NC(=O)[C@H](CCCCN)NC(=O)[C@@H](N)Cc1c[nH]c2ccccc12)C(=O)NCCCC[C@H](NC(=O)[C@H](CCCCN)NC(=O)[C@H](CCCCN)NC(=O)[C@@H](N)Cc1c[nH]c2ccccc12)C(=O)N[C@@H](CCCCNC(=O)c1ccc(B(O)O)cc1)C(=O)N[C@@H](Cc1ccc(O)cc1)C(=O)N[C@@H](Cc1c[nH]c2ccccc12)C(=O)N[C@@H](Cc1ccc(O)cc1)C(=O)O (H-WKKK([Lys-Lys-Trp])K(Benzoyl(4-B(OH)2))YWY-OH) | 1.4 µM | Active | inactive | – |
| C[C@@H](O)[C@H](NC(=O)[C@@H]1CCCN1C(=O)[C@H](CCCCNC(=O)[C@H](CCCCN)NC(=O)[C@H](Cc1ccc(O)cc1)NC(=O)[C@@H](N)Cc1c[nH]c2ccccc12)NC(=O)[C@H](CCCCN)NC(=O)[C@H](Cc1ccc(O)cc1)NC(=O)[C@@H](N)Cc1c[nH]c2ccccc12)C(=O)N[C@@H](Cc1c[nH]c2ccccc12)C(=O)N[C@@H](Cc1ccc(O)cc1)C(=O)O (H-WYKK([Lys-Tyr-Trp])PTWY-OH) | 28.5 µM | Active | inactive | – |
| NCCCC[C@H](NC(=O)[C@H](CC(N)=O)NC(=O)[C@H](CCCCNC(=O)[C@H](Cc1ccc(B(O)O)cc1)NC(=O)[C@H](Cc1ccc(O)cc1)NC(=O)[C@@H](N)Cc1ccc(B(O)O)cc1)NC(=O)[C@H](Cc1ccc(B(O)O)cc1)NC(=O)[C@H](Cc1ccc(O)cc1)NC(=O)[C@@H](N)Cc1ccc(B(O)O)cc1)C(=O)N[C@@H](CO)C(=O)N[C@@H](Cc1ccc(O)cc1)C(=O)O (H-[Phe(4-B(OH)2)]Y[Phe(4-B(OH)2)]K(X1)NKSY-OH) | 8.7 µM | – | Active | inhibition at 10 µM ([2]; Human immunodeficiency virus 1, NL4-3, in Primates): 70%; Activity [5]: Non-Toxic; inhibition [6]: Dose-dependent effect; IC50 ([6]; Human immunodeficiency virus 1, NL4-3, U-87 MG, 96 h): 5 µM; inhibition [4]: Active; Kd [7]: 4.6 µM; viability at 24 h, 10 µM [8]: > 80%; Kd [9]: 26.4 µM; Selectivity ratio [10]: 3; Kd [11]: 5.2 µM; Activity [12]: Dose-dependent effect; Activity [13]: Active; Activity [14]: inactive; Activity [15]: inactive; Activity [16]: inactive; Activity [17]: inactive |
| NCCCC[C@H](NC(=O)[C@H](CC(N)=O)NC(=O)[C@H](CCCCN)NC(=O)[C@H](Cc1ccc(B(O)O)cc1)NC(=O)[C@H](Cc1ccc(O)cc1)NC(=O)[C@@H](N)Cc1ccc(B(O)O)cc1)C(=O)N[C@@H](CO)C(=O)N[C@@H](Cc1ccc(O)cc1)C(=O)O (H-[Phe(4-B(OH)2)]Y[Phe(4-B(OH)2)]KNKSY-OH) | 17.7 µM | – | – | – |
| NCCCC[C@H](NC(=O)[C@H](CC(N)=O)NC(=O)[C@H](Cc1ccc(B(O)O)cc1)NC(=O)[C@H](Cc1ccc(O)cc1)NC(=O)[C@H](Cc1ccc(B(O)O)cc1)NC(=O)[C@H](Cc1ccc(B(O)O)cc1)NC(=O)[C@H](Cc1ccc(O)cc1)NC(=O)[C@@H](N)Cc1ccc(B(O)O)cc1)C(=O)N[C@@H](CO)C(=O)N[C@@H](Cc1ccc(O)cc1)C(=O)O (H-[Phe(4-B(OH)2)]Y[Phe(4-B(OH)2)][Phe(4-B(OH)2)]Y[Phe(4-B(OH)2)]NKSY-OH) | 27.2 µM | – | – | – |
